One compound from ChEMBL document CHEMBL5712070, “Discovery of a chemical probe for the L3MBTL3 methyllysine reader domain” (Nat Chem Biol, 2013) can be followed below.

The source made the active and inactive calls. The calls are words filed in the database; no cut-off is given here.

Series [1] deals with T1, Lethal(3)malignant brain tumor-like protein 3 (Homo sapiens, UniProt Q96JM7).
T1 sequence (Q96JM7 whole entry): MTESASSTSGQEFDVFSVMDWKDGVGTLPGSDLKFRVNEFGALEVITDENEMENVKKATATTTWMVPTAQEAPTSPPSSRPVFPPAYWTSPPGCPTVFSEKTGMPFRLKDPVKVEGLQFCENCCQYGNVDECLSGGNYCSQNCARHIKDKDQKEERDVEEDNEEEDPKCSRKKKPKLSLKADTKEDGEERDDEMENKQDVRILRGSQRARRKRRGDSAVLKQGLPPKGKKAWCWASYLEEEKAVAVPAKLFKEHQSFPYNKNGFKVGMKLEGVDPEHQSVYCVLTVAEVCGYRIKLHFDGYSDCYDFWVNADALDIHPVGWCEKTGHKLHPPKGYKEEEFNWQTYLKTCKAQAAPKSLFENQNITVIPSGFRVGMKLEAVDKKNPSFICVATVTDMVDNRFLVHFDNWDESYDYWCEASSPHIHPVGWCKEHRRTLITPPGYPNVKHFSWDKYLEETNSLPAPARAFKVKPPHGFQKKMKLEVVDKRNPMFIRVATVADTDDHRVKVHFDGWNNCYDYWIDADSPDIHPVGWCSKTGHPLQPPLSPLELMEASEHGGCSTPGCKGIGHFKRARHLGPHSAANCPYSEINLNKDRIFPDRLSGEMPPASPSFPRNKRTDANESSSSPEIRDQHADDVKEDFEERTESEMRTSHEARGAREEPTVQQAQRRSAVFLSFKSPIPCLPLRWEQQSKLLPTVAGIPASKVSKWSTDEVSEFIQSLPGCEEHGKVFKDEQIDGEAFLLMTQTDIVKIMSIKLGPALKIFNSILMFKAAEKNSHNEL
Put plainly: Binding affinity to GFP-tagged full length L3MBTL3 (unknown origin) assessed as diffusion coefficient at 1 uM (reference value: 0.037549815 um2/s).

Series [2] concerns the target Chromobox protein homolog 7 (Homo sapiens, UniProt O95931). Put plainly: Inhibition of chromo domain containing CBX7 (unknown origin) using H4K20me2 peptide by Alpha-Screen methylated histone peptide competition assay. Background: In Alpha technology, singlet oxygen from a donor bead excites a nearby acceptor bead.
The target of series [3] is Receptor-type tyrosine-protein kinase FLT3 (Homo sapiens) (UniProt P36888). Put plainly: Inhibition of FLT3 (unknown origin) at 10 uM relative to control.
The target of series [4] is T1, Lethal(3)malignant brain tumor-like protein 3. Put plainly: Binding affinity to GFP-3MBT tagged L3MBTL3 (unknown origin) assessed as diffusion coefficient at 0.5 uM (reference value: 0.1272 um2/s).
A short description of series [5]: Cytotoxicity in HEK293T/17 cells assessed as effect on cell viability up to 100 uM incubated for 24 hrs by CellTiter-Glo luminescent cell viability assay. The format is toxicity, cell-based. To be noted: human, hek293t/17, 24 h. In general terms: Cellular ATP, detected with luciferase, serves as a proxy for viable cell number.
Series [6] deals with Alpha-2C adrenergic receptor (Homo sapiens, UniProt P18825). Put plainly: Inhibition of alpha2C receptor (unknown origin) by radioligand binding assay.
For series [7], the target named is Mortality factor 4-like protein 1 (Homo sapiens, UniProt Q9UBU8). The series is described as follows: Binding affinity to MRG15 (unknown origin) by ITC assay. For orientation: Isothermal titration calorimetry measures the heat released or taken up as one component is titrated into another.
Series [8] addresses Muscarinic acetylcholine receptor M5 (Homo sapiens, UniProt P08912). The series is described as follows: Inhibition of M5 receptor (unknown origin) by radioligand binding assay.
The target of series [9] is T1, Lethal(3)malignant brain tumor-like protein 3. Put plainly: Inhibition of GFP-3MBT tagged L3MBTL3 (unknown origin) expressed in HEK293 cells assessed as disruption of foci formation by immunofluorescence assay. The class given is cell-based. The method in brief:
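HEK293 cells seeded on coverslips at 100,000 cells/well, transfected 16–24 h later with GFP-3MBT and expressed for 48 h. Compound given at the indicated concentrations for at least 24 h before imaging. Nuclei stained with Hoechst 33342 for 30 min, then spinning-disk confocal imaging. Foci quantified as % GFP intensity.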

The target in series [10] is T2, Lethal(3)malignant brain tumor-like protein 3 (Homo sapiens) (UniProt Q96JM7).
T2 sequence (whole entry): T1 sequence (Q96JM7 whole entry)
The note with it: dose 0.1 µM.

The target of series [11] is Sodium-dependent dopamine transporter (Homo sapiens, UniProt Q01959). Put plainly: Inhibition of DAT (unknown origin) by radioligand binding assay.
Series [12] concerns the target E3 ubiquitin-protein ligase UHRF1 (Homo sapiens, UniProt Q96T88). Put plainly: Inhibition of tudor domain containing UHRF1 (unknown origin) using H4K20me2 peptide by Alpha-Screen methylated histone peptide competition assay.
The target of series [13] is Muscarinic acetylcholine receptor M3 (Homo sapiens, UniProt P20309). The series is described as follows: Inhibition of M3 receptor (unknown origin) by radioligand binding assay.
Series [14] concerns the target T1, Lethal(3)malignant brain tumor-like protein 3. The series is described as follows: Inhibition of L3MBTL3 (unknown origin) using H4K20me2 peptide by Alpha-Screen methylated histone peptide competition assay.
A further series is filed under the species Homo sapiens. The series is described as follows: Binding affinity to L3MBTL3 D381A mutant (unknown origin) by ITC assay.
Series [15] deals with T1, Lethal(3)malignant brain tumor-like protein 3. The series is described as follows: Binding affinity to GFP-3MBT tagged L3MBTL3 (unknown origin) assessed as diffusion coefficient at 1 uM (reference value: 0.1272 um2/s).
Series [16] can be described thus: Binding affinity to L3MBTL3 H277A mutant (unknown origin) by ITC assay. Set-up: species or system Homo sapiens.
The nature of series [17]: Stability in HEK293T/17 cells assessed as compound degradation after 72 hrs in presence of in cell media. The format is ADME, cell-based. To be noted: human, hek293t/17, 72 h. The method in brief: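 Compound incubated in cell medium with or without HEK293 cells for 72 hours, then examined for degradation products.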
Series [18] addresses T2, Lethal(3)malignant brain tumor-like protein 3 (Homo sapiens). Put plainly: Binding affinity to GFP-tagged full length L3MBTL3 (unknown origin) assessed as protein half life at 1 uM.
For series [19] the target is unchanged. The note with it: dose 0.5 µM.
Another series deals with TP53-binding protein 1 (Homo sapiens, UniProt Q12888). Put plainly: Binding affinity to 53BP1 (unknown origin) by ITC assay.

Sequence of Alpha-2C adrenergic receptor (P18825 whole entry): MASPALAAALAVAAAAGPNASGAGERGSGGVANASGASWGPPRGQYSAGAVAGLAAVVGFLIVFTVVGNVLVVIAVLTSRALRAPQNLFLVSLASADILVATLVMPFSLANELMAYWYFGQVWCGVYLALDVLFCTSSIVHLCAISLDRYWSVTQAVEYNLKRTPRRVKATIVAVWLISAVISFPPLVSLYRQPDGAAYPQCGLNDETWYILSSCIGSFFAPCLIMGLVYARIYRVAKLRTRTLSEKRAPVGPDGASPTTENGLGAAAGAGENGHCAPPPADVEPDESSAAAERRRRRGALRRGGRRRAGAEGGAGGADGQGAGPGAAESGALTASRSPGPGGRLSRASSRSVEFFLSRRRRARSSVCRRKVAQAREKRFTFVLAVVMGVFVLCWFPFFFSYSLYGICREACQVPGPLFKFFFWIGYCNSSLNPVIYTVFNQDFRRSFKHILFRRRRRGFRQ
Sequence of Muscarinic acetylcholine receptor M5 (P08912 whole entry): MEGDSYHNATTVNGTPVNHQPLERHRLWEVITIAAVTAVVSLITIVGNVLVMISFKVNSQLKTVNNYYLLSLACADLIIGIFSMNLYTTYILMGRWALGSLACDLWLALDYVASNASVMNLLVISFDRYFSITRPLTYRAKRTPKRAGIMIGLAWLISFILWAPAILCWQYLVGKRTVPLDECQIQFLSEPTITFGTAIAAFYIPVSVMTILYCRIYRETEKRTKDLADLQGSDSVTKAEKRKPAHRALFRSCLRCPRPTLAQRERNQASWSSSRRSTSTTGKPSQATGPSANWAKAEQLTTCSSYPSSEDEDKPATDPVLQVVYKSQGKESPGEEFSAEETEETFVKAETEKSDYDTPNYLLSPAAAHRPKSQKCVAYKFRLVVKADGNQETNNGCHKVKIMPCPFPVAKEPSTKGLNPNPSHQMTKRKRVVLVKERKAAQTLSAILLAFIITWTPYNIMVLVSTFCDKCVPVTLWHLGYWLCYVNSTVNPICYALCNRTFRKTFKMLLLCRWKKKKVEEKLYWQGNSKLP
Sequence of Muscarinic acetylcholine receptor M3 (P20309 whole entry): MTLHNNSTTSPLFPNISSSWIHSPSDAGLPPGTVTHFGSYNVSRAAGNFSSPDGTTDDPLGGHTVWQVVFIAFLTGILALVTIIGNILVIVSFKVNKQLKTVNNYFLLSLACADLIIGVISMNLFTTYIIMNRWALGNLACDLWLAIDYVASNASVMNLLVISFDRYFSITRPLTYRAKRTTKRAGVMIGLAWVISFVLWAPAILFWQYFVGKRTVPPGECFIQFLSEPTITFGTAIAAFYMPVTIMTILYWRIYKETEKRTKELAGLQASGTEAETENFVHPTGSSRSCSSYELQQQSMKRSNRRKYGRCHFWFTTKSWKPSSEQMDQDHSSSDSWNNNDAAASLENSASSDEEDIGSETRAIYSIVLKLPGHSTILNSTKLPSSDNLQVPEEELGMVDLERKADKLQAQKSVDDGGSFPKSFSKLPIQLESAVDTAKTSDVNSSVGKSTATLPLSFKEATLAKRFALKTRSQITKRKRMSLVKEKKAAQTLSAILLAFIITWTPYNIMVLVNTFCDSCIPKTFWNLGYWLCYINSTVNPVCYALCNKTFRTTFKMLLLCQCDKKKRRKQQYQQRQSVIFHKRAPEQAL
Sequence of Receptor-type tyrosine-protein kinase FLT3 (Homo sapiens) (P36888 whole entry, the tested form may be a part): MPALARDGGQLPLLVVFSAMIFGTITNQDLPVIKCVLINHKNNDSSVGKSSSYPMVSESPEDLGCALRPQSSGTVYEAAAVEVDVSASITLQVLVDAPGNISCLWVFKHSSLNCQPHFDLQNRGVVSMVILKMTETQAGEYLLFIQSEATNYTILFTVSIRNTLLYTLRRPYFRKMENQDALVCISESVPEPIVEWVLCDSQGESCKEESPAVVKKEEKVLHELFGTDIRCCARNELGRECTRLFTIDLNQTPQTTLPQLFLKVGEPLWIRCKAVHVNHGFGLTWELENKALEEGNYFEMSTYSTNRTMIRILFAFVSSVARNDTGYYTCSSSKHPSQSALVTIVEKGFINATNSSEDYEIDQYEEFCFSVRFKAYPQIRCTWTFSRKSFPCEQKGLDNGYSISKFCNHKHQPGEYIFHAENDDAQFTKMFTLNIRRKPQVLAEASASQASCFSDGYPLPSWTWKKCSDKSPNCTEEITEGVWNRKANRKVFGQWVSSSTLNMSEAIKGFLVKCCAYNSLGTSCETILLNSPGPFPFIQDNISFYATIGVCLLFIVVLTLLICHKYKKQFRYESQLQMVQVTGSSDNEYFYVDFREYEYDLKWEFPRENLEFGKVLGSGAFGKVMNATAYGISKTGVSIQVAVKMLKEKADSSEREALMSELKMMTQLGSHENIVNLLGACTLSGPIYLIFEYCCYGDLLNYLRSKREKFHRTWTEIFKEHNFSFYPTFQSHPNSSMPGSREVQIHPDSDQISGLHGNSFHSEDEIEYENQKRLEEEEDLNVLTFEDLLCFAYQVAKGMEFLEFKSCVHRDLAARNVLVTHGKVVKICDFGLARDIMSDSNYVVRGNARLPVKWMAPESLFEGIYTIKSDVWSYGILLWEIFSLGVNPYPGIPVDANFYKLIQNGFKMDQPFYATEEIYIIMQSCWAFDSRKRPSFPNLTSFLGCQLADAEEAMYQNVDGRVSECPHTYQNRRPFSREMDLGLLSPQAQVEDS
Sequence of E3 ubiquitin-protein ligase UHRF1 (Q96T88 whole entry, the tested form may be a part): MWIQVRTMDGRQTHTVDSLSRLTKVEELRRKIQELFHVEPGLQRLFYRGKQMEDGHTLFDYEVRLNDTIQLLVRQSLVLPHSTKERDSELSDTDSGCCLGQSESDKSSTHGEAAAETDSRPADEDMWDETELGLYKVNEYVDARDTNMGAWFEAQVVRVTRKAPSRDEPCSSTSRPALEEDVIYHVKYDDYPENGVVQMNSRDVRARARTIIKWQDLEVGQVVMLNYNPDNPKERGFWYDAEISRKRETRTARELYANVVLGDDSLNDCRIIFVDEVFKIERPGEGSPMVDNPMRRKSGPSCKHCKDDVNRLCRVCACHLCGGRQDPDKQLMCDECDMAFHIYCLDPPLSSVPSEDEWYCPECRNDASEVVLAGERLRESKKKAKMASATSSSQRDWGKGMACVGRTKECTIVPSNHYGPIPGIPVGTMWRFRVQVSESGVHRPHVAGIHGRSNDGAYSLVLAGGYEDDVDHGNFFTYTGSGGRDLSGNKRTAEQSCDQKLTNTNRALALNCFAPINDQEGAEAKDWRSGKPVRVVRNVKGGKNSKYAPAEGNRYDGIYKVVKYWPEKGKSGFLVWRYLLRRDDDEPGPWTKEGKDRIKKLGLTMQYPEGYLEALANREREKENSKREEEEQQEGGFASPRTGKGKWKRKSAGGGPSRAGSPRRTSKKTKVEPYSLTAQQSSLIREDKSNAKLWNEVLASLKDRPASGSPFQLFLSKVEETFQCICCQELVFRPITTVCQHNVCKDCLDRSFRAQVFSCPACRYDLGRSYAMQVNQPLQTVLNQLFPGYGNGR
Sequence of Mortality factor 4-like protein 1 (Q9UBU8 whole entry): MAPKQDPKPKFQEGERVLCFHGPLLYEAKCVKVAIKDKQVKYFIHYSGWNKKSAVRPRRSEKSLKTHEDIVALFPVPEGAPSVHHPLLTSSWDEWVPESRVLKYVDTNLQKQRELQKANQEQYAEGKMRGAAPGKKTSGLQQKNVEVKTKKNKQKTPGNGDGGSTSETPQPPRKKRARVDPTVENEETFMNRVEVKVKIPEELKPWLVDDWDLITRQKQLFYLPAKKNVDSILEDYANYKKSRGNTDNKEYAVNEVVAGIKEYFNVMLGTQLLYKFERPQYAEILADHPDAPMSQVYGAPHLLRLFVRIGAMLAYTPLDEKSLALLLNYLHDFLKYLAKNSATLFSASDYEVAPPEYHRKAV
Sequence of Sodium-dependent dopamine transporter (Q01959 whole entry, the tested form may be a part): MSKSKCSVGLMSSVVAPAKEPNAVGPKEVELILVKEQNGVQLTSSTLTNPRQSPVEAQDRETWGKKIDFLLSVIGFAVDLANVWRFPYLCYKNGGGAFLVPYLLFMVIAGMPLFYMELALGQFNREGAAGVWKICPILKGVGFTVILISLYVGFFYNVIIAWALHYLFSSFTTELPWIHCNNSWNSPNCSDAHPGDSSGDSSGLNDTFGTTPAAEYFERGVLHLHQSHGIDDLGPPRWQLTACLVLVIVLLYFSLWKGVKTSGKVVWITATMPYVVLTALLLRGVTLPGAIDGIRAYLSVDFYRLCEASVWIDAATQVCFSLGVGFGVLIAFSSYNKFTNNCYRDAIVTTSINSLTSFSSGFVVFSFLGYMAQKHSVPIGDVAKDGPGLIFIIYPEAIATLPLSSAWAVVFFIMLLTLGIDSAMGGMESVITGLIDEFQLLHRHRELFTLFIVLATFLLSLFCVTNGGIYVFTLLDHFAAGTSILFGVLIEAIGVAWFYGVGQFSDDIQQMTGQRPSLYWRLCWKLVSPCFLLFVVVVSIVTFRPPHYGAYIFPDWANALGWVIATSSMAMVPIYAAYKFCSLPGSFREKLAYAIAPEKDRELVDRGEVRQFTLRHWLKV
Sequence of Chromobox protein homolog 7 (O95931 whole entry, the tested form may be a part): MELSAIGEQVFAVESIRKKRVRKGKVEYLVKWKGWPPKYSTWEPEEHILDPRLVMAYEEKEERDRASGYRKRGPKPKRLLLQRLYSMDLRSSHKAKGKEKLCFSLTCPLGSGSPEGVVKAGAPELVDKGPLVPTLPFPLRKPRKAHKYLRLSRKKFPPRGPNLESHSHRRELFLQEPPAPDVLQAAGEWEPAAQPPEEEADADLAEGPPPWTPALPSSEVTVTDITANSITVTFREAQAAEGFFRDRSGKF

As usually defined, the IC50 is the midpoint of a concentration-inhibition curve. As a reminder, the inhibition is how much of the control response was suppressed. Broadly, the Ki is a measure of affinity in units of concentration, obtained from inhibition or displacement. A low value points to a stronger hold on the target. The term Kd denotes the concentration at which binding is half-saturated. A higher Kd goes with lower affinity. In the case of `O=C(c1ccc(C(=O)N2CCC(N3CCCC3)CC2)c(Nc2ccccc2)c1)N1CCC(N2CCCC2)CC1`, the figures for the Diffusion coefficient in series [1], in [4] and in series [15] were 0.051 um2/s, 0.297 um2/s and 0.284 um2/s, respectively. Moreover, the IC50 in [2] is > 30 µM; in series [9], 0.5 µM; in [12], > 30 µM; in series [14] it was 0.04 µM. The compound further registered an inhibition in series [3] of 64%. In addition, in series [5], the Activity result was “Non-Toxic”. The Ki in series [6] was 0.86 µM; in series [8], 4.3 µM; in [11] it was > 10 µM; in [13], 0.89 µM. The Kd is 28.9 µM in series [7], 3.1 µM in [16] and > 31 µM at TP53-binding protein 1. Besides, the T1/2 is 20.1 s in [10], 19.9 s in series [18] and 20.3 s in series [19]. In the series listed under Homo sapiens, the result was inactive. In addition, the Stability result in series [17] is given as “Stable”.
